Bioassay records: PubChem, several laboratories
GalR3 antag – human GalR3 antagonism; hit rate 0.44% among 360,000; inhibition, % at 3 µM; O60755; HEK293 GalR3-CNG cAMP membrane potential fluorescence; galR3 body fused to GalR1 C-terminus;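 active means inhibition above the screen-wide average plus 3 SD, cut at about 13% in these data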;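 further: forskolin and galanin both at EC90 stimulate the cells; cAMP rise reported by CNG channel membrane potential dye signal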
Target sequence (O60755 1-299 limits assumed): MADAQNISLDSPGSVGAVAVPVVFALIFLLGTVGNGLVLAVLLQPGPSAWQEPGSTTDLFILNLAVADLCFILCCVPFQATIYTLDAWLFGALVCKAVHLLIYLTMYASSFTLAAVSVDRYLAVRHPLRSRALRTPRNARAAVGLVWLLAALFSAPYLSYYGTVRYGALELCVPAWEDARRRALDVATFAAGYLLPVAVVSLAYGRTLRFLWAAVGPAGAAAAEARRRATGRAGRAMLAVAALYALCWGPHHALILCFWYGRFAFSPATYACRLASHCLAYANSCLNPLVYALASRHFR
TAG inh – triacylglycerol accumulation inhibition. H9c2 cells, Nile Red lipid (TAG) fluorescence; cells loaded with 200 µM oleic acid. inhibition, % at 12.5 µM. hit rate 0.66% among 230,000. AID 651582;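 active means pattern-corrected inhibition of lipid staining of at least 50% with the nuclear-stain viability signal not falling by more than 50%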
Calb FLC – C. albicans growth modulation with fluconazole. C. albicans CaCi-2 + fluconazole, Alamar Blue growth, 48 h. growth inhibition, % (no concentration beside the values). hit rate 0.57% among 300,000. AID 1979;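 active means growth inhibition above about 58% in most replicates, limit read from the data, passing the limit was not always enough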;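 further: all wells also contain fluconazole at 8 µg/ml as a sub-toxic cotreatment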
Efflux pump mplx – inhibitors of Candida antifungal efflux pumps expressed in yeast; S. cerevisiae Candida pump triplex, Nile Red efflux; inhibition, % at 10 µM; hit rate 0.44% among 330,000; AID 485275;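 active means plate passing quality check with inhibition over a set limit, or well fluorescence over plate mean plus 4 SD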;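 further: Nile Red retained in pooled yeast measured as flow cytometry median fluorescence; higher means more Nile Red kept so more efflux inhibition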
MC4R antag cAMP – blocks human MC4R cAMP signaling | MC4R-expressing cells, MTII-stimulated cAMP, LANCE TR-FRET | hit rate 0.48% among 360,000 | inhibition, % at 6.5 µM;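 active means inhibition above its plate's cutoff, the mean of tested wells on that plate plus 3 SD, cut at about 29% in these data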
Target sequence (P32245 whole entry, looked up): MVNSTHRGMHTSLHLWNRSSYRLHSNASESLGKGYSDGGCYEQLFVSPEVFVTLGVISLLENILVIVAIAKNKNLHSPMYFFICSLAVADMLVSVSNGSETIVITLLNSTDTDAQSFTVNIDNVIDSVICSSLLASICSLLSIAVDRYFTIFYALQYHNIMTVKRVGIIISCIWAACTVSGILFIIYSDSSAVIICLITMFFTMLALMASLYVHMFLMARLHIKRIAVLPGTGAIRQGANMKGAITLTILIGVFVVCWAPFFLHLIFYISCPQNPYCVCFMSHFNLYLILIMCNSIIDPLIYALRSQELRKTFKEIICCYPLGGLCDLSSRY
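Assay system: human MC4R-expressing U2OS cells; reagent: Melanotan II stimulation of cells; dosing: 6.5 µM single dose; timing: compound 30 min, challenge 1 h, detection 1 h; signal: TR-FRET cAMP assay; replicates: one well per compound, no replicates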
MC4R ag barr – agonists of human melanocortin 4 receptor (MC4R) beta-arrestin; P32245; U2OS MC4R beta-arrestin complementation, luminescence; percent of melanotan II response, DMSO zero; activation, % at 8.9 µM; hit rate 0.98% among 360,000; AID 540308;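 active means activation above a per-plate cutoff, the mean activation of sample wells on that plate plus 3 SD, cut at about 8% in these data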
cAMP nonselect – U2OS forskolin cAMP inhibition counter-screen; AID 602193; parental U2OS, LANCE TR-FRET; hit rate 26% among 1,600; shares compounds with MC4R antag cAMP; inhibition, % at 6.5 µM;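 active means mean inhibition over triplicates above the low-control well mean plus 3 SD, set per campaign, cut at about 13% in these data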;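 further: signal is single emission at 671 nm which falls as cellular cAMP rises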
MC4R antag conf – human MC4R cAMP antagonism confirmation; hit rate 27% among 1,600; inhibition, % at 6.5 µM; MC4R-expressing cells, MTII-stimulated cAMP, TR-FRET; shares compounds with MC4R antag cAMP; in the data active means inhibition above about 29%
Each line names hits and unclear results; the compound was inactive in the other large screens (follow-up assays come after a bar, where shown). This is a sample that favours compounds with a hit; in the whole collection about 2.9% have one here.

Cc1c(NC(=S)N/C(=N/S(=O)(=O)c2ccc(Cl)cc2)c2ccccc2)c(=O)n(-c2ccccc2)n1C	none
COc1cccc(-c2cc(CNC(=O)[C@H]3O[C@@H](n4ccc(=O)[nH]c4=O)[C@H](O)[C@@H]3O)no2)c1	none (no result: TAG inh, Calb FLC, Efflux pump mplx, MC4R antag cAMP, MC4R ag barr)
COc1cccc(C(c2c(N)n(C)c(=O)n(C)c2=O)C(C)[N+](=O)[O-])c1 (configuration not stated)	MC4R antag cAMP 33 | cAMP nonselect inactive | MC4R antag conf inactive
O=C(Cc1cccnc1)N[C@@H]1CC[C@H](CCn2cc(Cc3ccccc3)nn2)O[C@@H]1CO	none (no result: TAG inh, Calb FLC, Efflux pump mplx, MC4R antag cAMP, MC4R ag barr)
CC1=NNC(=O)/C1=C\c1cn(-c2ccccc2)nc1-c1cccs1	MC4R antag cAMP 47 (no result: TAG inh) | cAMP nonselect 22 | MC4R antag conf 44
CC(C)(C)c1ccc(C#C[C@@H]2C=C[C@H](O)[C@@H](COC(=O)Nc3ccccc3)O2)cc1	none (no result: TAG inh, Calb FLC, Efflux pump mplx, MC4R antag cAMP, MC4R ag barr)
COC(=O)c1c(N2C(=O)[C@H]3[C@@H](C2=O)[C@]2(C(=O)Nc4c2ccc(C)c4C)N2CCC[C@@H]32)sc(C)c1C	MC4R antag cAMP 33.3 | cAMP nonselect inactive | MC4R antag conf inactive
N#Cc1cc2c(nc1SCC(=O)Nc1nccs1)CCCCC2	MC4R antag cAMP 39.2 (no result: TAG inh) | cAMP nonselect inactive | MC4R antag conf inactive
CCS(=O)(=O)c1ncc(Cl)c(C(=O)Nc2ccc(S(=O)(=O)N3CCCC(C)C3)cc2)n1 (configuration not stated)	MC4R antag cAMP 41.1 (no result: TAG inh) | cAMP nonselect inactive | MC4R antag conf inactive
COC(=O)c1ccc(/C=C2\CCn3c2nc2cc(C(=O)O)ccc2c3=O)cc1	none (no result: GalR3 antag, TAG inh)
CC1(C(=O)NS(=O)(=O)C2CC2)CCCN(C(=O)c2ccccc2OC(F)(F)F)C1 (configuration not stated)	none (no result: Calb FLC, Efflux pump mplx)
O=C(CC1C(=O)NCCN1Cc1ccc(-c2ccccc2)cc1)NCCCn1ccnc1 (configuration not stated)	MC4R antag cAMP 31 | cAMP nonselect inactive | MC4R antag conf inactive
CN(Cc1ccccc1)C(=C(Cl)Cl)/C(=C1/NCCN1C)[N+](=O)[O-]	MC4R antag cAMP 39 | cAMP nonselect inactive | MC4R antag conf inactive
CS(=O)(=O)c1nc([N+](=O)[O-])nn1CCCc1ccccc1	MC4R antag cAMP 34.5 (no result: GalR3 antag) | cAMP nonselect inactive | MC4R antag conf inactive
O=C(COC(=O)[C@@H]1CCCN1S(=O)(=O)c1ccc(Cl)cc1)NC12CC3CC(CC(C3)C1)C2	MC4R antag cAMP 32 (no result: TAG inh) | cAMP nonselect 14 | MC4R antag conf 34
Oc1ccc(/C=N/Nc2ccc(C(F)(F)F)cn2)cc1	none
O=C(NCc1ccccc1)C1c2ccccc2OCC(=O)N1Cc1ccccc1 (configuration not stated)	none (no result: TAG inh, Calb FLC, Efflux pump mplx, MC4R antag cAMP, MC4R ag barr)
C[C@@H](CO)NC(=O)c1[nH]cnc1C(=O)Nc1cccc(Cl)c1	none (no result: Calb FLC, Efflux pump mplx)
COc1ccc(-c2csc(NC(C)=O)n2)cc1OC	none
COc1ccc(-c2c(C(=O)c3ccc(Br)cc3)[nH]c(N)c2C(=O)NCCc2c[nH]c3ccccc23)cc1OC	none (no result: TAG inh, Calb FLC, Efflux pump mplx, MC4R antag cAMP, MC4R ag barr)
COC(=O)c1ccc(COC(=O)CNS(=O)(=O)c2ccc(C)cc2)cc1	MC4R antag cAMP 40 | cAMP nonselect 19 | MC4R antag conf inactive
CCOc1ccccc1N(C(=O)c1snc(C(N)=O)c1N)C(C(=O)NCc1ccccc1)c1ccc(O)cc1 (configuration not stated)	MC4R antag cAMP 30.5 (no result: TAG inh, Efflux pump mplx) | cAMP nonselect inactive | MC4R antag conf inactive
CN(C(=O)COC(=O)c1nc(Cl)c(Cl)c(Cl)c1Cl)C1CCS(=O)(=O)C1 (configuration not stated)	MC4R antag cAMP 43 (no result: Efflux pump mplx) | cAMP nonselect 15 | MC4R antag conf 38
O=C(CC1C(=O)NCCN1Cc1ccc(-c2ccccc2)cc1)NCCOc1cccnc1 (configuration not stated)	none (no result: TAG inh)
FC(F)Oc1ccccc1NC(=S)NCCc1ccccc1	MC4R antag cAMP 32 | cAMP nonselect inactive | MC4R antag conf inactive
Cc1cccc(-c2n[nH]c(=S)n2C)c1	none
COc1ccc(NC(=O)c2cc(-c3sc(NC(=O)c4ccccc4)nc3C)n(Cc3ccccc3)n2)cc1	none (no result: TAG inh, Calb FLC, Efflux pump mplx, MC4R antag cAMP, MC4R ag barr)
CN(C)S(=O)(=O)N1CCc2ccccc21	none
CSCc1ccc(C(=O)Nc2ccc(C(N)=O)cc2)cc1	MC4R antag cAMP 31.4 | cAMP nonselect inactive | MC4R antag conf inactive
S=c1[nH]nc(C(c2ccccc2)C2CCCCC2)o1 (configuration not stated)	MC4R antag cAMP 30 | cAMP nonselect inactive | MC4R antag conf inactive
Cc1cc(-c2sccc2Br)nc(-n2cccc2)n1	MC4R antag cAMP 35 (no result: Efflux pump mplx) | cAMP nonselect inactive | MC4R antag conf inactive
CN(C)c1ccc(CC(=O)N2CCCC(c3cc(C(=O)Nc4ccc(F)c(Cl)c4)no3)C2)cc1 (configuration not stated)	none (no result: Calb FLC, Efflux pump mplx)
S=c1nc[nH]c2c1[nH]c1ccccc12	MC4R antag cAMP 49 | cAMP nonselect inactive | MC4R antag conf inactive
Cc1ccc(S(=O)(=O)N(C)C[C@@H]2OCCCC[C@@H](C)Oc3ccc(NS(=O)(=O)c4c(C)noc4C)cc3C(=O)N([C@H](C)CO)C[C@@H]2C)cc1	MC4R antag cAMP 34.3 (no result: Calb FLC, Efflux pump mplx) | cAMP nonselect inactive | MC4R antag conf inactive
Cc1cc(C)c(S(=O)(=O)ON2C(=O)c3ccccc3C2=O)cc1C	none (no result: TAG inh)
O=C(c1ccc(F)cc1)C(CN1CCOCC1)c1ccccc1 (configuration not stated)	none (no result: TAG inh)
CSC[C@H]1CN(Cc2ccccc2)C(=O)[C@@H]1CC(=O)Nc1ccc(Br)cc1	none (no result: Calb FLC, Efflux pump mplx)
Cc1ccsc1C(=O)N1CCC1(C)C(=O)NCc1cccnc1 (configuration not stated)	none (no result: Calb FLC, Efflux pump mplx)
O=C(O)c1cc(-c2cccnc2)nc2ccc(Br)cc12	MC4R antag cAMP 49 | cAMP nonselect 42 | MC4R antag conf 68
COc1ccccc1N1CCN(C(=O)CCCNC(=O)Cn2cnc3sc(C)c(C)c3c2=O)CC1	MC4R antag cAMP 33 (no result: TAG inh) | cAMP nonselect inactive | MC4R antag conf inactive
O=C(Nc1nnc(-c2ccccc2)s1)c1ccccc1O	MC4R antag cAMP 31 (no result: TAG inh) | cAMP nonselect inactive | MC4R antag conf inactive
COc1ccc(NC(=O)CC(C)C)c(OC)c1	none
CCOC(=O)c1sc(NC(=O)CCc2ccc(OC)cc2)nc1C	MC4R antag cAMP 50 (no result: TAG inh) | cAMP nonselect inactive | MC4R antag conf inactive
COC(=O)c1c(NC(=O)/C=C/C(=O)O)sc(C)c1-c1ccc(C(C)C)cc1	MC4R antag cAMP 33 | cAMP nonselect inactive | MC4R antag conf inactive
CCOC(=O)Cn1c(=O)oc2cc(S(=O)(=O)N3CCn4c3nc3ccccc34)ccc21	none
CC(=O)n1cc([C@H]2C=C(C(=O)Nc3ccccc3)O[C@@H](OCc3ccc(CO)cc3)C2)c2ccccc21	MC4R antag cAMP 31 (no result: GalR3 antag) | cAMP nonselect inactive | MC4R antag conf inactive
COc1cccc(C(c2sc3nc(C)nn3c2O)N2CCc3ccccc3C2)c1 (configuration not stated)	MC4R antag cAMP 33 (no result: GalR3 antag) | cAMP nonselect inactive | MC4R antag conf inactive
